# In ChEMBL document CHEMBL5154895, “Mechanistic Studies and In Vivo Efficacy of an Oxadiazole-Containing Antibiotic” (J Med Chem, 2022):
# Key:
# Staphylococcus aureus [1] = test: Antibacterial activity against Staphylococcus aureus MRSA ATCC 33592 assessed as inhibition of bacterial growth incubated for 18 to 20 hrs by broth microdilution method; format: functional; conditions: time 18-20 hrs
# In short: (§1)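 Broth microdilution per CLSI. Inoculum at 0.5 McFarland, diluted in cation-adjusted Mueller Hinton broth to about 5 × 10^5 CFU/mL. Serial compound dilutions incubated aerobically at 37° C for 18–20 hours. MIC taken as the lowest concentration completely inhibiting visible growth.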
# Staphylococcus aureus [2] = test: Antibacterial activity against Staphylococcus aureus ATCC 25923 assessed as inhibition of bacterial growth incubated for 18 to 20 hrs by broth microdilution method; format: functional; conditions: time 18-20 hrs; in short: as §1
# [3] = Toxicity in Balb/c mouse infected with methicillin-resistant Staphylococcus aureus USA300 assessed as chronic inflammatory response administered topically twice daily 2 days post infection and measured after 5 days post compound treatment by H and E staining based histopathological analysis; conditions: in vivo, topical_or_ocular, 120 h, time 5 day
# In short: (§2)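 MRSA USA300-infected punch wounds in mice, n=5. Topical 2% agent or petroleum jelly vehicle twice daily from day 2 for 5 days. The left wound was formalin-fixed, cut into 4-μm sections and H&E-stained. Whole slides were scanned and assessed by a board-certified veterinary pathologist for necrosis, inflammation, haemorrhage and related features.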
# [4] = Toxicity in Balb/c mouse infected with methicillin-resistant Staphylococcus aureus USA300 assessed as hemorrhage administered topically twice daily 2 days post infection and measured after 5 days post compound treatment by H and E staining based histopathological analysis; conditions: in vivo, topical_or_ocular, 120 h, time 5 day; in short: as §2
# [5] = In vivo antibacterial activity against methicillin-resistant Staphylococcus aureus USA300 infected in Balb/c mouse model assessed as reduction in bacterial infection in skin wounds administered topically twice daily 2 days post infection and measured after 5 days post compound treatment by CFU counting; parameters: scale not given: the % may be the effect or the level left; conditions: time 5 day
# [6] = Toxicity in Balb/c mouse infected with methicillin-resistant Staphylococcus aureus USA300 assessed as necrosis administered topically twice daily 2 days post infection and measured after 5 days post compound treatment by H and E staining based histopathological analysis; conditions: in vivo, topical_or_ocular, 120 h, time 5 day; in short: as §2
# [7] = Toxicity in Balb/c mouse infected with methicillin-resistant Staphylococcus aureus USA300 assessed as chronic inflammatory response at 25 mg/kg, ip administered 2 days post infection twice daily and measured after 5 days post compound treatment by H and E staining based histopathological analysis; format: organism-based; conditions: in vivo, 120 h, time 5 day
# [8] = Toxicity in Balb/c mouse infected with methicillin-resistant Staphylococcus aureus USA300 assessed as hemorrhage at 25 mg/kg, ip administered 2 days post infection twice daily and measured after 5 days post compound treatment by H and E staining based histopathological analysis; format: organism-based; conditions: in vivo, 120 h, time 5 day
# [9] = Toxicity in Balb/c mouse infected with methicillin-resistant Staphylococcus aureus USA300 assessed as necrosis at 25 mg/kg, ip administered 2 days post infection twice daily and measured after 5 days post compound treatment by H and E staining based histopathological analysis; format: organism-based; conditions: in vivo, 120 h, time 5 day
# [10] = In vivo antibacterial activity against methicillin-resistant Staphylococcus aureus USA300 infected Balb/c mouse model assessed as reduction in bacterial infection in skin wounds at 25 mg/kg , ip administered 2 days post infection once daily and measured after 5 days post compound treatment by histopathological analysis; parameters: scale not given: the % may be the effect or the level left; conditions: time 5 day
Structure (SMILES),MIC (Staphylococcus aureus [1]),MIC (Staphylococcus aureus [2]),other results
CC1CCCN(S(=O)(=O)c2ccc(C(=O)Nc3nnc(-c4ccc(C(F)(F)F)cc4)o3)cc2)C1 (stereo unspecified),2 µg/mL,2 µg/mL,–
C[C@@H]1C[C@H](C)CN(S(=O)(=O)c2ccc(C(=O)N(C)c3nnc(-c4ccc(C(F)(F)F)cc4)o3)cc2)C1,> 64 µg/mL,> 64 µg/mL,–
CN(C)S(=O)(=O)c1ccc(C(=O)Nc2nnc(-c3ccc(C(F)(F)F)cc3)o2)cc1,16 µg/mL,16 µg/mL,–
O=C(Nc1nnc(-c2ccc(C(F)(F)F)cc2)o1)c1ccc(S(=O)(=O)N2C[C@@H]3CC[C@H]2C3)cc1,2 µg/mL,2 µg/mL,–
CC1CCCCN1S(=O)(=O)c1ccc(C(=O)Nc2nnc(-c3ccc(C(F)(F)F)cc3)o2)cc1 (stereo unspecified),2 µg/mL,2 µg/mL,–
C/C(=C\C(=O)OCCCCCCCCC(=O)O)C[C@@H]1OC[C@H](C[C@@H]2O[C@H]2[C@@H](C)[C@H](C)O)[C@@H](O)[C@H]1O [MUPIROCIN],–,–,Activity [3]: Toxic; Activity [4]: Toxic; Activity [5]: 98.8%; Activity [6]: Toxic
O=C(Nc1nnc(-c2ccc(C(F)(F)F)cc2)o1)c1ccc(S(=O)(=O)NC2CC2)cc1,4 µg/mL,4 µg/mL,–
O=C(Nc1nnc(-c2ccc(C(F)(F)F)cc2)o1)c1ccc(S(=O)(=O)N2CCCC2)cc1,2 µg/mL,2 µg/mL,–
CCC[C@@H]1C[C@@H](C(=O)N[C@@H]([C@H]2O[C@H](SC)[C@H](O)[C@@H](O)[C@H]2O)[C@H](C)Cl)N(C)C1 [CLINDAMYCIN],–,–,Activity [7]: Toxic; Activity [8]: Toxic; Activity [9]: Toxic; Activity [10]: 93.4%
CC1CCN(S(=O)(=O)c2ccc(C(=O)Nc3nnc(-c4ccc(C(F)(F)F)cc4)o3)cc2)CC1,1 µg/mL,1 µg/mL,–
O=C(Nc1nnc(-c2ccc(C(F)(F)F)cc2)o1)c1ccc(S(=O)(=O)N2CCCCC2)cc1,2 µg/mL,2 µg/mL,–
